Experimental data: ChEMBL document CHEMBL1148007, “Synthesis of new S-derivatives of clubbed triazolyl thiazole as anti-Mycobacterium tuberculosis agents” (Bioorg Med Chem, 2007)
Converted amounts (≈) assume the structure as drawn.

Legend:
Escherichia coli = experiment: Antibacterial activity against Escherichia coli at 50 to 100 uM after 24 hrs by well diffusion method; type: functional
In short: (§1)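 Nutrient agar plates with 10 mm wells cut by cork borer; 24-h subcultured bacteria swabbed on. Compounds dissolved in chloroform, 50 to 100 μM added to wells, gentamycin as standard. Incubated 24 h at 24–28 °C; inhibition zone diameter measured and converted to percent inhibition.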

Pseudomonas aeruginosa = experiment: Antibacterial activity against Pseudomonas aeruginosa at 50 to 100 uM after 24 hrs by well diffusion method; type: functional; in short: as §1
Salmonella typhi = experiment: Antibacterial activity against Salmonella typhi at 50 to 100 uM after 24 hrs by well diffusion method; type: functional, Salmonella enterica subsp. enterica serovar Typhi; set-up: unit not given here; in short: as §1
[1] = system: Mycobacterium tuberculosis; experiment: Antitubercular activity against Mycobacterium tuberculosis H37Rv by MABA assay; type: functional
In short: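 Actives re-tested at lower concentrations against H37Rv (ATCC 27294) in BACTEC 12B medium by Microplate Alamar Blue Assay. MIC taken as lowest concentration giving […] fluorescence reduction versus controls; rifampin reference.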

Staphylococcus aureus = experiment: Antibacterial activity against Staphylococcus aureus at 50 to 100 uM after 24 hrs by well diffusion method; type: functional; in short: as §1
[2] = Cytotoxicity against Vero-C1008 cells at 6.25 to 50 ug/mL by neutral red uptake assay; type: cell-based; settings: chlorocebus sabaeus
In short: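 Vero-C-1008 cells exposed to 6.25 to 50 μg/mL compound; viability read by neutral red uptake.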

Row | Molecule | inhibition zone (Escherichia coli) | inhibition zone (Pseudomonas aeruginosa) | Inhibition (Salmonella typhi) | MIC [1] | inhibition zone (Staphylococcus aureus) | Activity [2] | inhibition (Escherichia coli) | inhibition (Pseudomonas aeruginosa) | inhibition (Salmonella typhi; Salmonella enterica subsp. enterica serovar Typhi) | inhibition (Staphylococcus aureus)
1 | CC(=O)NNC(=O)CSc1nnc(Cc2csc(NCCC(=O)O)n2)n1NC(=O)c1ccc(Cl)cc1 | 26 mm | 21 mm | 18 | < 6.25 µg/mL | 20 mm | Non-toxic | – | – | – | –
2 | Nn1c(S)nnc1CSc1nnc(Cc2csc(NC(=O)c3ccccc3)n2)n1NC(=O)c1cccc([N+](=O)[O-])c1 | 20 mm | 27 mm | 19 | < 6.25 µg/mL | 24 mm | Non-toxic | – | – | – | –
3 | CC(=O)NNC(=O)CSc1nnc(Cc2csc(NC(=O)c3ccccc3)n2)n1NC(=O)c1ccc(Cl)cc1 | 21 mm | 24 mm | 19 | < 6.25 µg/mL | 26 mm | Non-toxic | – | – | – | –
4 | Nn1c(S)nnc1CSc1nnc(Cc2csc(NCCC(=O)O)n2)n1NC(=O)c1ccc(Cl)cc1 | 19 mm | 24 mm | 23 | < 6.25 µg/mL | 21 mm | Non-toxic | – | – | – | –
5 | Nn1c(S)nnc1CSc1nnc(Cc2csc(NC(=O)c3ccccc3)n2)n1NC(=O)c1ccc(Cl)cc1 | 20 mm | 19 mm | 19 | < 6.25 µg/mL | 26 mm | Non-toxic | – | – | – | –
6 | CC(=O)Nc1nc(Cc2nnc(SCC#N)n2NC(=O)c2cccc([N+](=O)[O-])c2)cs1 | 20 mm | 26 mm | 21 | < 6.25 µg/mL | 22 mm | Non-toxic | – | – | – | –
7 | CC(=O)Nc1nc(Cc2nnc(SCc3nnc(S)n3N)n2NC(=O)c2ccc(Cl)cc2)cs1 | 23 mm | 21 mm | 18 | < 6.25 µg/mL | 28 mm | Non-toxic | – | – | – | –
8 | CC(=O)Nc1nc(Cc2nnc(SCC(=O)NNC(=O)CCl)n2NC(=O)c2cccc([N+](=O)[O-])c2)cs1 | 18 mm | 18 mm | 14 | < 6.25 µg/mL | 12 mm | Non-toxic | – | – | – | –
9 | COC(=O)CSc1nnc(Cc2csc(NC(C)=O)n2)n1NC(=O)c1cccc([N+](=O)[O-])c1 | 20 mm | 22 mm | 18 | < 6.25 µg/mL | 24 mm | Non-toxic | – | – | – | –
10 | CO[C@H]1/C=C/O[C@@]2(C)Oc3c(C)c(O)c4c(O)c(c(/C=N/N5CCN(C)CC5)c(O)c4c3C2=O)NC(=O)/C(C)=C\C=C\[C@H](C)[C@H](O)[C@@H](C)[C@@H](O)[C@@H](C)[C@H](OC(C)=O)[C@@H]1C [RIFAMPIN] | – | – | – | 0.015 µg/mL (≈ 0.0182 µM) | – | – | – | – | – | –
11 | CC(=O)Nc1nc(Cc2nnc(SCSc3nnc(Cc4csc(NC(C)=O)n4)n3NC(=O)c3ccc(Cl)cc3)n2NC(=O)c2ccc(Cl)cc2)cs1 | 24 mm | 21 mm | 17 | < 6.25 µg/mL | 24 mm | Non-toxic | – | – | – | –
12 | CC(=O)Nc1nc(Cc2nnc(SCC(=O)NNC(=O)c3ccccc3)n2NC(=O)c2cccc([N+](=O)[O-])c2)cs1 | 30 mm | 30 mm | 27 | < 6.25 µg/mL | 32 mm | Non-toxic | – | – | – | –
13 | GENTAMICIN | – | – | – | – | – | – | 31% | 35% | 30% | 34%
14 | O=C(CSc1nnc(Cc2csc(NC(=O)c3ccccc3)n2)n1NC(=O)c1ccc(Cl)cc1)NNC(=O)c1ccccc1 | 18 mm | 24 mm | 18 | < 6.25 µg/mL | 19 mm | Non-toxic | – | – | – | –
15 | O=C(CSc1nnc(Cc2csc(NC(=O)CCl)n2)n1NC(=O)c1ccc(Cl)cc1)NNC(=O)c1ccccc1 | 21 mm | 26 mm | 20 | < 6.25 µg/mL | 21 mm | Non-toxic | – | – | – | –
16 | O=C(O)CCNc1nc(Cc2nnc(SCSc3nnc(Cc4csc(NCCC(=O)O)n4)n3NC(=O)c3ccc(Cl)cc3)n2NC(=O)c2ccc(Cl)cc2)cs1 | 22 mm | 29 mm | 20 | < 6.25 µg/mL | 21 mm | Non-toxic | – | – | – | –
17 | O=C(CCl)Nc1nc(Cc2nnc(SCSc3nnc(Cc4csc(NC(=O)CCl)n4)n3NC(=O)c3ccc(Cl)cc3)n2NC(=O)c2ccc(Cl)cc2)cs1 | 29 mm | 28 mm | 18 | < 6.25 µg/mL | 23 mm | Non-toxic | – | – | – | –
18 | Nn1c(S)nnc1CSc1nnc(Cc2csc(NC(=O)CCl)n2)n1NC(=O)c1ccc(Cl)cc1 | 22 mm | 20 mm | 20 | < 6.25 µg/mL | 27 mm | Non-toxic | – | – | – | –
19 | CC(=O)Nc1nc(Cc2nnc(SCSc3nnc(Cc4csc(NC(C)=O)n4)n3NC(=O)c3cccc([N+](=O)[O-])c3)n2NC(=O)c2cccc([N+](=O)[O-])c2)cs1 | 26 mm | 32 mm | 26 | < 6.25 µg/mL | 27 mm | Non-toxic | – | – | – | –
20 | O=C(O)CCNc1nc(Cc2nnc(SCC(=O)NNC(=O)CCl)n2NC(=O)c2cccc([N+](=O)[O-])c2)cs1 | 24 mm | 26 mm | 24 | < 6.25 µg/mL | 24 mm | Non-toxic | – | – | – | –
21 | CC(=O)Nc1nc(Cc2nnc(SCC(=O)NNC(=O)CCl)n2NC(=O)c2ccc(Cl)cc2)cs1 | 18 mm | 20 mm | 20 | < 6.25 µg/mL | 25 mm | Non-toxic | – | – | – | –
22 | CC(=O)NNC(=O)CSc1nnc(Cc2csc(NC(=O)CCl)n2)n1NC(=O)c1ccc(Cl)cc1 | 24 mm | 21 mm | 22 | < 6.25 µg/mL | 25 mm | Non-toxic | – | – | – | –
23 | CC(=O)Nc1nc(Cc2nnc(SCC(=O)NNC(=O)c3ccccc3)n2NC(=O)c2ccc(Cl)cc2)cs1 | 20 mm | 22 mm | 17 | < 6.25 µg/mL | 28 mm | Non-toxic | – | – | – | –
24 | O=C(O)CCNc1nc(Cc2nnc(SCSc3nnc(Cc4csc(NCCC(=O)O)n4)n3NC(=O)c3cccc([N+](=O)[O-])c3)n2NC(=O)c2cccc([N+](=O)[O-])c2)cs1 | 21 mm | 26 mm | 18 | < 6.25 µg/mL | 25 mm | Non-toxic | – | – | – | –
25 | COC(=O)CSc1nnc(Cc2csc(NCCC(=O)O)n2)n1NC(=O)c1cccc([N+](=O)[O-])c1 | – | 22 mm | 20 | < 6.25 µg/mL | 22 mm | Non-toxic | – | – | – | –
26 | O=C(O)CCNc1nc(Cc2nnc(SCC(=O)NNC(=O)CCl)n2NC(=O)c2ccc(Cl)cc2)cs1 | – | – | – | < 6.25 µg/mL | – | Non-toxic | – | – | – | –
27 | O=C(CCl)NNC(=O)CSc1nnc(Cc2csc(NC(=O)CCl)n2)n1NC(=O)c1ccc(Cl)cc1 | 18 mm | – | – | < 6.25 µg/mL | 24 mm | Non-toxic | – | – | – | –
28 | Nn1c(S)nnc1Cc1csc(NC(=O)CCl)n1 | 14 mm | 17 mm | 12 | – | 18 mm | Non-toxic | – | – | – | –
